ChEMBL document CHEMBL3297708, “Lead optimization of a novel series of imidazo[1,2-a]pyridine amides leading to a clinical candidate (Q203) as a multi- and extensively-drug-resistant anti-tuberculosis agent” (J Med Chem, 2014)
In brackets after ≈: the same amount, converted by molar mass.

Tests used:
[1] = system: Mycobacterium tuberculosis; test: Antimycobacterial activity against Mycobacterium tuberculosis H37Rv infected in BALB/c mouse assessed as lung bacterial load at 50 mg/kg administered 3 weeks after infection via oral gavage for 28 days, five times per week measured per lung (reference value: 7.24 +/- 0.17 log10 CFU); format: functional
How it was run: (§1)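 BALB/c mice infected intranasally with 2 x10^2 to 2 x 10^3 CFU M. tuberculosis H37Rv; oral gavage treatment started 3 weeks post-infection, given five times per week for 28 days; lung bacterial burden enumerated as log10 CFU per lung; values reported ± spread; untreated infected mice as baseline.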

[2] = Half life in mouse at 10 mg/kg, po; format: ADME, organism-based; parameters: dose 10 mg/kg, route oral; details: in vivo
How it was run: (§2)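 Mice dosed at 2 mg/kg i.v. and 10 mg/kg p.o.; plasma sampled and PK parameters (half-life, clearance, volume of distribution, Cmax, Tmax, AUC, oral bioavailability) derived from the plasma concentration–time profiles.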

[3] = Half life in human liver microsomes; format: ADME
How it was run: (§3)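 Metabolic stability measured by incubation in human or mouse liver microsomal preparations; half-life reported.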

[4] = Solubility of the compound in aqueous solution at pH 2.1; format: physicochemical
Cytochrome P450 3A4 = Cytochrome P450 3A4 (Homo sapiens, UniProt P08684); test: Inhibition of recombinant CYP3A4 (unknown origin) by LC/MS/MS analysis; format: ADME
Sequence of Cytochrome P450 3A4 (P08684 whole entry): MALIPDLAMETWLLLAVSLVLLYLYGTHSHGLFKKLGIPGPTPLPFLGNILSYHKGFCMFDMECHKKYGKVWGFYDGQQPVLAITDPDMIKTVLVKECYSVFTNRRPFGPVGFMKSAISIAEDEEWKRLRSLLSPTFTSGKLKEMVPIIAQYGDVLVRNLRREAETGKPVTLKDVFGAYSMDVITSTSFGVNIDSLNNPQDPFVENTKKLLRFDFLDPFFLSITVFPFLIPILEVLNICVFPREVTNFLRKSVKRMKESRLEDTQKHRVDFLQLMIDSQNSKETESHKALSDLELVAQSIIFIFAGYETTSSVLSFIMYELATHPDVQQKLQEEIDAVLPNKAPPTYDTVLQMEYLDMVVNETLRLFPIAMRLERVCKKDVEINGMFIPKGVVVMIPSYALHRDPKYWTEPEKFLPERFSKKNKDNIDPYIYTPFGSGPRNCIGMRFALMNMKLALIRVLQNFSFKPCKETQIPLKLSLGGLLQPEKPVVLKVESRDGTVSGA
How it was run: (§4)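 Recombinant CYP enzymes (5 pmol/mL) with substrate, in 100 mM potassium phosphate pH 7.4, 3.3 mM MgCl2, with or without 1 mM NADPH; incubated 10 min (CYP1A2, CYP2C9), 20 min (CYP2C19, CYP2D6), or 3 min (CYP3A4); stopped with cold stop solution containing tolbutamide internal standard; metabolite measured by LC-MS/MS.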

[5] = system: Mycobacterium tuberculosis; test: Antimycobacterial activity against Mycobacterium tuberculosis H37Rv infected in BALB/c mouse assessed as lung bacterial load at 2 mg/kg administered 3 weeks after infection via oral gavage for 28 days, five times per week measured per lung (reference value: 7.24 +/- 0.17 log10 CFU); format: functional; how it was run: as §1
Cytochrome P450 2D6 = Cytochrome P450 2D6 (Homo sapiens, UniProt P10635); test: Inhibition of recombinant CYP2D6 (unknown origin) by LC/MS/MS analysis; format: ADME; how it was run: as §4
Sequence of Cytochrome P450 2D6 (P10635 whole entry): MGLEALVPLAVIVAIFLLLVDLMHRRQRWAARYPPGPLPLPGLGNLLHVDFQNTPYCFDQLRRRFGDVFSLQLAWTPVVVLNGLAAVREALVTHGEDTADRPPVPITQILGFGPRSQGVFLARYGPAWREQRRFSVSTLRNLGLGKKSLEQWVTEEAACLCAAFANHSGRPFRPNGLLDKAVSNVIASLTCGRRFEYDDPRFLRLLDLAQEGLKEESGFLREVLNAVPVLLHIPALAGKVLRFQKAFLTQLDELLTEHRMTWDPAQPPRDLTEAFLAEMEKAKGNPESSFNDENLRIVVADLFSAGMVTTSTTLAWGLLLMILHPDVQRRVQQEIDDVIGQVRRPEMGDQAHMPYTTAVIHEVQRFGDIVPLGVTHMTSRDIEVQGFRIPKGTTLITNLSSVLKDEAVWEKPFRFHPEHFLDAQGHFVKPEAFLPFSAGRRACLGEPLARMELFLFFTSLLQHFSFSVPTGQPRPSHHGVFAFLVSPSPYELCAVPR

Cytochrome P450 2C9 = Cytochrome P450 2C9 (Homo sapiens, UniProt P11712); test: Inhibition of recombinant CYP2C9 (unknown origin) by LC/MS/MS analysis; format: ADME; how it was run: as §4
Sequence of Cytochrome P450 2C9 (P11712 whole entry): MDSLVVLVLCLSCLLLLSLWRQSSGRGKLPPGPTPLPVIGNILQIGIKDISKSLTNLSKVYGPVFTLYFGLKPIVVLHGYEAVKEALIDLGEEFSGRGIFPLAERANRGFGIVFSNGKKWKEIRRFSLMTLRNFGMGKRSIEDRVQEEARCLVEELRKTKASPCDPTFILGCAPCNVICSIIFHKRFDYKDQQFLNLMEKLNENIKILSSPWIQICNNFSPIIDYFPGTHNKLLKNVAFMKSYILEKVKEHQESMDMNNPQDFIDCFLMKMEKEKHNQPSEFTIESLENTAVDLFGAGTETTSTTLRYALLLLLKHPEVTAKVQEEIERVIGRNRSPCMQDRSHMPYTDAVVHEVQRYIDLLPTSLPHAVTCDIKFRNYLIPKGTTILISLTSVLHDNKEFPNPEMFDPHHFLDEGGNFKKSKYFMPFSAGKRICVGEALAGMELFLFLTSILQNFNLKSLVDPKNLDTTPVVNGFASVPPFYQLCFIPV

[6] = Tmax in mouse at 10 mg/kg, po; format: ADME, organism-based; parameters: dose 10 mg/kg, route oral; details: in vivo; how it was run: as §2
[7] = system: Mycobacterium tuberculosis; test: Antimycobacterial activity against Mycobacterium tuberculosis H37Rv in liquid broth culture medium; format: functional
How it was run: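 M. tuberculosis H37Rv replicating in liquid broth culture medium; MIC80 determined, i.e. concentration inhibiting 80% of growth.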

[8] = Solubility of the compound in phosphate buffer at pH 7.4; format: physicochemical
[9] = Oral bioavailability in mouse at 10 mg/kg; format: ADME, organism-based; details: in vivo; how it was run: as §2
Cytochrome P450 2C19 = Cytochrome P450 2C19 (Homo sapiens, UniProt P33261); test: Inhibition of recombinant CYP2C19 (unknown origin) by LC/MS/MS analysis; format: ADME; how it was run: as §4
Sequence of Cytochrome P450 2C19 (P33261 whole entry): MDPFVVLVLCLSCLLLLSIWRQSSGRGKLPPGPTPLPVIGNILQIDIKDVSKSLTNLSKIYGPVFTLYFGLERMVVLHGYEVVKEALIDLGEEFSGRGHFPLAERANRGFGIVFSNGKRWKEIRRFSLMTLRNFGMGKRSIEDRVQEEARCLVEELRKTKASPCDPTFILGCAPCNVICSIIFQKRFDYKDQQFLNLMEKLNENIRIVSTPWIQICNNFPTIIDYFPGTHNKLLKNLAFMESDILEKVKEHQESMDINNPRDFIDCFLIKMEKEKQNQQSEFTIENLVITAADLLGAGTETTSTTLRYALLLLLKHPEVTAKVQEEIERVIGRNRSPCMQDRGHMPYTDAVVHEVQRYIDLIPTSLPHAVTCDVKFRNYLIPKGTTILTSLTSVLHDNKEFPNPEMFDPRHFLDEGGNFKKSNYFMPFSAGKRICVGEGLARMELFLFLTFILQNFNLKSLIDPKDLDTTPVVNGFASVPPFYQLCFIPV

[10] = Cmax in mouse at 10 mg/kg, po; format: ADME, organism-based; parameters: dose 10 mg/kg, route oral; details: in vivo; how it was run: as §2
Cytochrome P450 1A2 = molecular target: T1, Cytochrome P450 1A2 (Homo sapiens, UniProt P05177); test: Inhibition of recombinant CYP1A2 (unknown origin) by LC/MS/MS analysis; format: ADME; how it was run: as §4
T1 sequence (P05177 whole entry): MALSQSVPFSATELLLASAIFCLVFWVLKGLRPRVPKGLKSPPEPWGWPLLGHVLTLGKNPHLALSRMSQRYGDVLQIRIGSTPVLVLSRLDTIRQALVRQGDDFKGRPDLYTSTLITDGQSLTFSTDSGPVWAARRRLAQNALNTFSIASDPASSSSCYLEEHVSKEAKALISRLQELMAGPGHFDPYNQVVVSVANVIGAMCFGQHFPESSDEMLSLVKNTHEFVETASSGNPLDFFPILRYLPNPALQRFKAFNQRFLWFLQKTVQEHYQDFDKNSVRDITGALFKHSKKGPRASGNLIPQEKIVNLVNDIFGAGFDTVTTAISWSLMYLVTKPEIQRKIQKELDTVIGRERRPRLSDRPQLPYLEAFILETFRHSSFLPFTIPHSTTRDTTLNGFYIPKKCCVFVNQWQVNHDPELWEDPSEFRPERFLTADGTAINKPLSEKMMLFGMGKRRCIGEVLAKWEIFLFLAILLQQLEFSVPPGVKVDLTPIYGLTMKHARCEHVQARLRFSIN

[11] = Volume of distribution at steady state in mouse at 2 mg/kg, iv; format: ADME, organism-based; parameters: dose 2 mg/kg, route intravenous; details: in vivo, read-out: Vdss; how it was run: as §2
[12] = AUC (0 to infinity) in mouse at 10 mg/kg, po; format: ADME, organism-based; parameters: time infinity, dose 10 mg/kg, route oral; details: plasma; how it was run: as §2
[13] = system: Mycobacterium tuberculosis; test: Antimycobacterial activity against Mycobacterium tuberculosis H37Rv infected in BALB/c mouse assessed as lung bacterial load at 10 mg/kg administered 3 weeks after infection via oral gavage for 28 days, five times per week measured per lung (reference value: 7.24 +/- 0.17 log10 CFU); format: functional; how it was run: as §1
[14] = system: Mycobacterium tuberculosis; test: Antimycobacterial activity against Mycobacterium tuberculosis H37Rv in macrophages; format: functional
How it was run: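 M. tuberculosis H37Rv replicating inside macrophages; intracellular MIC80 determined, i.e. concentration inhibiting 80% of growth.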

[15] = Elimination half life in mouse at 2 mg/kg, iv; format: ADME, organism-based; parameters: dose 2 mg/kg, route intravenous; details: in vivo, read-out: beta t1/2 (converted); how it was run: as §2
[16] = Half life in mouse liver microsomes; format: ADME; how it was run: as §3
[17] = system: Mycobacterium tuberculosis; test: Antimycobacterial activity against Mycobacterium tuberculosis H37Rv infected in BALB/c mouse assessed as lung bacterial load administered 3 weeks after infection via oral gavage for 28 days, five times per week measured per lung; format: functional, organism-based; how it was run: as §1
[18] = Clearence in mouse at 2 mg/kg, iv; format: ADME, organism-based; parameters: dose 2 mg/kg, route intravenous; details: in vivo; how it was run: as §2
[19] = system: Mycobacterium tuberculosis; test: Antimycobacterial activity against Mycobacterium tuberculosis H37Rv infected in BALB/c mouse assessed as lung bacterial load at 15 mg/kg administered 3 weeks after infection via oral gavage for 28 days, five times per week measured per lung (reference value: 7.24 +/- 0.17 log10 CFU); format: functional; how it was run: as §1

Structure (SMILES)	half-life [2] [h]	half-life [3] [h]	solubility [4] [µg/mL]	IC50 (Cytochrome P450 3A4) [µM]	IC50 (Cytochrome P450 2D6) [µM]	IC50 (Cytochrome P450 2C9) [µM]	Tmax [6] [h]	MIC80 [7] [nM]	solubility [8] [µg/mL]	bioavailability [9] [%]	IC50 (Cytochrome P450 2C19) [µM]	Cmax [10] [ng/mL]	IC50 (Cytochrome P450 1A2) [µM]	Vd [11] [L/kg]	AUC(0-inf) [12] [ng·h/mL]	MIC80 [14] [nM]	half-life [15] [h]	half-life [16] [h]	inhibition [17]	clearance [18] [mL/min/kg]	other results
CCc1nc2cc(Cl)ccn2c1C(=O)NCc1ccc(N2CCC(c3ccc(OC(F)(F)F)cc3)CC2)cc1	21.3	> 2	55.8 (≈ 100 µM)	> 100	> 100	0.14	2	4 (≈ 2.23 ng/mL)	1.32 (≈ 2.37 µM)	80.2	0.29	1990	> 100	14.3	27300	3.7 (≈ 2.06 ng/mL)	62.3	> 2	Dose-dependent effect	3.15	log10cfu [1]: 5.65; log10cfu [5]: 6.23; log10cfu [13]: 5.72
NNC(=O)c1ccncc1 [ISONIAZID]								449 (≈ 61.6 ng/mL)								617 (≈ 84.6 ng/mL)			Dose-dependent effect		log10cfu [19]: 5.01
CCc1nc2ccc(Cl)cn2c1C(=O)NCc1ccc(N2CCC(c3ccc(OC(F)(F)F)cc3)CC2)cc1 [TELACEBEC]	23.4	> 2	41.5 (≈ 74.5 µM)	> 100	> 100	> 100	2	4 (≈ 2.23 ng/mL)	1.71 (≈ 3.07 µM)	90.7	> 100	1490	> 100	5.27	44100	1.43 (≈ 0.797 ng/mL)	16.5	> 2		4	
CCc1nc2cc(Cl)ccn2c1C(=O)NCc1ccc(N2CCN(c3ccc(F)cc3)CC2)cc1	9.4	> 2		> 40	> 40	> 40	2	5.7 (≈ 2.8 ng/mL)		69.9	> 40	4450	> 40	0.877	59600	0.3 (≈ 0.148 ng/mL)	6.15	0.555		1.9	
